In this data set the test system is MS2 coat protein. The data set can be described thus: apparent Kd, MS2 coat protein; higher = weaker binding; RNA-MaP array; FMN 200 µM where present. In a few lines: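 Designs were transcribed by stalled E. coli RNA polymerase on Illumina sequencing-chip clusters. They were titrated with SNAP-549-labelled MS2 coat protein from 0.7 or 1.5 nM, doubling to 3 µM, without and then with constant ligand. Buffer: 100 mM Tris-HCl pH 7.5, 80 mM KCl, 4 mM MgCl2, BSA, DTT, yeast tRNA, Tween-20. Green signal was normalised to red-channel RNA signal and control-cluster median Fmax. Apparent Kd is the median of filtered per-cluster binding-curve fits.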

[1] abbreviates: designed as: ON switch for flavin mononucleotide, no ligand.
The mark [2] stands for this setting: ligand present: flavin mononucleotide, designed as: ON switch for flavin mononucleotide.
The mark [3] stands for this setting: designed as: OFF switch for flavin mononucleotide, no ligand.
[4] abbreviates: ligand present: flavin mononucleotide, designed as: OFF switch for flavin mononucleotide.

Turning to “CCGGAAACGGGUAGCUGACAUGAGGAUCACCCAUGUGAAACACAGGAUAUGGAUCCUAAUUGGAUCCAGAAGGGUGUCAGCUAC”, the “apparent Kd” value amounted to 247 nM under setting [1] and 37.2 nM under setting [2].

With “UUGGACAGCUAGAACUGUUAAGUACAUGAGGAUCACCCAUGUCAGGAUAUCCUUCCGCAAUGCGAGGAGAAGGGACAGGGUCCC”, the “apparent Kd” value under setting [3] came to 53.7 nM and the “apparent Kd” value under setting [4] worked out at 124 nM.

As for “AUUAAACAUGAGGAUCACCCAUGUCAACAAAGUCGAGGAUAUGGGCAUAUUAUCUUAUUUCCAGAAGGCGAAUAAU”, the “apparent Kd” value reads like this: under setting [1], 121 nM; under setting [2], 33.9 nM.

“GUUGACAGCACAGGAUAUGCGCAGUCUAUAUCACAUGAGGAUCACCCAUGUCGGCAACAGACCGAGCAGAAGGGUGCGAGUGUG”: the “apparent Kd” value under setting [1] worked out at 235 nM and the “apparent Kd” value under setting [2] came to 39.7 nM.

As to “AACAGCUCGUCAGGAUAUAUUAUCUUUUAAUGUAUUUAUGUACAUGAGGAUCACCCAUGUUGUUUGUAGAAGGGACGAGCUGAA”, the “apparent Kd” value was determined as 11.1 nM under setting [3] and 13.1 nM under setting [4].

Consider “GGUACCAACACAGGAUAUGCUAUCCUUUGGGUAGCAGAAGGGUGAAACAUGAGGAUCACCCAUGUGGUGCCACCCGGUGACGGG”, for which the “apparent Kd” value under setting [1] turned out to be 1180 nM and the “apparent Kd” value under setting [2] turned out to be 89.2 nM.

On to “UUUAGUUCAGGAUAUGUAGAUUUUAACAUGAGGAUCACCCAUGUAAAUCCUGAUCCUGCUACAGAAGGGAACAUUU”, for which the “apparent Kd” value reads like this: under setting [3], 17 nM; under setting [4], 20.7 nM.

“GUGGUACAUGAGGAUCACCCAUGUUAGGAUAUCGCGUGAGGUUUUACUUCCGCACGCGCGAGAAGGGACGUCUU”: the “apparent Kd” value runs as follows: under setting [3], 36.2 nM; under setting [4], 29.5 nM.

“GAGAGCCGCGAAGGAUAUACAUCCGUGACCGUCAACAUGAGGAUCACCCAUGUAGAAGGUCGCUGCCUCUUGACAACUGACAAG”: the “apparent Kd” value runs as follows: under setting [3], 5.16 nM; under setting [4], 18.4 nM.

As to “AUCAUGCUCAAGAAGGACAUGAGGAUCACCCAUGUAGGAUAUUGGGCGGUCACCUCUAGCUUGUGUGUAUCUGAAUACUCCAGG”, the “apparent Kd” value is, setting by setting: under setting [1], 21.1 nM; under setting [2], 7.17 nM.

As to “AAACAACAUGAGGAUCACCCAUGUAAGGAUAUGCGAGUUGGGUCAACGAAGGUUGAAGGCAGAAGGUAUAGGGU”, the “apparent Kd” value under setting [3] was found to be 58.5 nM and the “apparent Kd” value under setting [4] was 50.4 nM.

For the sequence “CACUGCAAUGUAGGAUAUCGACUGGAUAACAGUCGAGAAGGACAUGAGGAUCACCCAUGUACUAAUAGUGAUAAUAAAGCAGUG”, the “apparent Kd” value amounted to 13.5 nM under setting [3] and 55 nM under setting [4].

As to “UGACUGAAGCAAGGAUAUUGUAAAGUUAUCGUACAAGAAGGUGCUGUUUAUGUCUCUUUACAUGAGGAUCACCCAUGUUUUUAU”, the “apparent Kd” value was 32.8 nM under setting [1] and 24.6 nM under setting [2].

With “GUCCUACAUGAGGAUCACCCAUGUGAGGAUAUGGAUUCGCUGGCCGUAGCCAGUGGAUCCAGAAGGCGCAUGAU”, the “apparent Kd” value amounted to 26.9 nM under setting [3] and 82.8 nM under setting [4].

In the case of “AUAUGAUAGAUAGGAUAUACAGUGGAUUUAUAAGUAGAAGGAUCAAGUGGGAAUUAUACAUGAGGAUCACCCAUGUUUUUGGAU”, the “apparent Kd” value is, setting by setting: under setting [1], 68.2 nM; under setting [2], 45.8 nM.

With “AGCUACGUUUCGUAGCAGUGUCAUCGAGAAGGCCUUAUAACAUGAGGAUCACCCAUGUUAACAUGGGAGGAUAUCGAUGAUACA”, the “apparent Kd” value was determined as 10.5 nM under setting [1] and 5.34 nM under setting [2].

For “CCCUAGGUAGGAUAUACUUGGACUCGGCUGAUGUGCCUAAAACAUGAGGAUCACCCAUGUAGAAGGACUAAGGC”, the “apparent Kd” value under setting [3] is 12.6 nM and the “apparent Kd” value under setting [4] is 11.6 nM.

For the sequence “CGCGAAUUACAGAAGGGACAAGGGAUAAAACCCAGGUCUUGCAGUAGACAUGAGGAUCACCCAUGUCAGGAUAUGUAGAGAGUU”, the “apparent Kd” value under setting [3] stood at 17.2 nM and the “apparent Kd” value under setting [4] came to 95.5 nM.

With “AGAGUUUCGUUGUGACCCAUUCACAUGAGGAUCACCCAUGUAGAGGAUAUAGGUCACCACGGUACCUAGAAGGCUACAGGUGUG”, the “apparent Kd” value is, setting by setting: under setting [3], 13.4 nM; under setting [4], 15.5 nM.

Regarding “AUACCACGAGGAUAUCGUCUAUAAUACAUGAGGAUCACCCAUGUUAUAUCUGUAAUGUUUCGAGAAGGCGUUUGUU”, the “apparent Kd” value is 24.3 nM under setting [3] and 17.1 nM under setting [4].

Turning to “GACUCGAAUGUAGGAUAUGCUGAGGAUAACUCAGCAGAAGGACAUGAGGAUCACCCAUGUAAAUGAGUGAAUAAUAAACGAGUC”, the “apparent Kd” value came out at 1400 nM under setting [3] and 129 nM under setting [4].

As for “UUAUAUUUACAAGGAUAUCAAUUAUUUAUACUUCCUACAUGAGGAUCACCCAUGUUUUUAUAUUUUGAGAAGGUGUAAUGUCGG”, the “apparent Kd” value runs as follows: under setting [1], 38.5 nM; under setting [2], 33.7 nM.

Take “AUCAGCUCGUCAGGAUAUAUGUCACUGCUUCGGCAGUGUGGUAAGAUUACAUGAGGAUCACCCAUGUAGAAGGGACGAGCUGAU”: the “apparent Kd” value under setting [3] was determined as 6.12 nM and the “apparent Kd” value under setting [4] is 6.9 nM.

In the case of “AGUAUGCGAGGAUAUACAUGAGGAUCACCCAUGUGAGAGAUAAAAGUGAGAAAGACAAGUAGAAGGCGCGUACA”, the “apparent Kd” value came to 61.9 nM under setting [3] and 451 nM under setting [4].

Turning to “UGUACCGUUGGAACGCGUCGAGUACAUGAGGAUCACCCAUGUCAGGAUAUGUGGCGAAAGGUAGCACAGAAGGGACAUAGAAGA”, the “apparent Kd” value amounted to 32.6 nM under setting [3] and 92.3 nM under setting [4].

In the case of “AUACUCAUGUAAGGAUAUGCAGCCGUUUCGGCUGCAGAAGGUACUAUAAUACAUGAGGAUCACCCAUGUCUCUCGCAUUGCGGG”, the “apparent Kd” value by setting is: under setting [1], 400 nM; under setting [2], 101 nM.

Turning to “GUCGGAAACGACAAGUAGCAAUCGGAGGAUAUUCAUGAAAACAUGAGGAUCACCCAUGUAAAUUGGGAGAAGGCCGAUUGCUAC”, the “apparent Kd” value turned out to be 91.6 nM under setting [1] and 8.48 nM under setting [2].

Take “GGAUGUCAAAGACAUCCAUAACGAACAUGAGGAUCACCCAUGUAGGAUAUGCUACUCAAAGAGUAGCAGAAGGACAUGUGUCUU”: the “apparent Kd” value by setting is: under setting [3], 30.3 nM; under setting [4], 150 nM.

“CCAUAAAAGAUCCAAAAUUACAACAUGAGGAUCACCCAUGUGCAGGAUAUCGUGCCAGUGAUGUACGAGAAGGGCAGACACUGC”: the “apparent Kd” value amounted to 356 nM under setting [3] and 400 nM under setting [4].

With “CGAUAACAUAGUUAUCCGUAGCGGACAUGAGGAUCACCCAUGUAGGAUAUGUUACUCAACGAGUAACAGAAGGACAUGAGUCUU”, the “apparent Kd” value is, setting by setting: under setting [3], 18.1 nM; under setting [4], 114 nM.

Regarding “GGUGAAGCAGGAUAUGUAUCGAUAUACAUGAGGAUCACCCAUGUCAUGUUCGAAUCGCAUAUAGAAGGGCUUCACC”, the “apparent Kd” value is, setting by setting: under setting [3], 13.4 nM; under setting [4], 16.7 nM.

Consider “UUUUAACAUGAGGAUCACCCAUGUGAGGAUAUCGAAAUUUAUAUUUAUAUUUAUAUUACGAGAAGGCACAUUUU”, for which the “apparent Kd” value is, setting by setting: under setting [3], 84.9 nM; under setting [4], 102 nM.

Take “ACUAGAUGAGGAUAUGCACAUUUUAGUGUUCCUCUAGAUUAACAUGAGGAUCACCCAUGUAGAAGGCGUCAUUA”: the “apparent Kd” value was 68 nM under setting [3] and 76.6 nM under setting [4].

Regarding “CCAUGGCAUGUAGGAUAUCUCUGACAAAGUCAGAGAGAAGGACAUGAGGAUCACCCAUGUAAACCGAAAGGAACAUAGCCAUGG”, the “apparent Kd” value is, setting by setting: under setting [3], 6.31 nM; under setting [4], 6.26 nM.

Consider “UGUCGGAGCAGAGGAUAUUACAUGAGGAUCACCCAUGUAUGAACCAAUAGCUGGAAACAGCAAUGGAAGAAGGCUGCUCCGACA”, for which the “apparent Kd” value under setting [3] was 4.99 nM and the “apparent Kd” value under setting [4] was 5.37 nM.

In the case of “GAUUAUAAGUAAGGAUAUGUAUAUGAAACAUAUACAGAAGGUACAUGAGGAUCACCCAUGUUCUUGCAGCGCGAAUAUGUAAUC”, the “apparent Kd” value by setting is: under setting [3], 18.9 nM; under setting [4], 27.7 nM.

On to “CGUUAUGAUAGAGGAUAUGUAAUACAUGAGGAUCACCCAUGUUACAUGGGUAAUAUUAAUAAUUAACAGAAGGCUAUCCUUUCG”, for which the “apparent Kd” value under setting [3] worked out at 484 nM and the “apparent Kd” value under setting [4] amounted to 149 nM.

As for “GCACUGGAUGUAGGAUAUCAGGACGAUAAGUCCUGAGAAGGACAUGAGGAUCACCCAUGUGCUCAAUAACCAGUGCAUAAUAUA”, the “apparent Kd” value under setting [3] worked out at 14.5 nM and the “apparent Kd” value under setting [4] came out at 20.3 nM.

“ACACAGAAAGGAUAUGCAGGGAGAUAAAGCUUCUUGUUCCAACAUGAGGAUCACCCAUGUAGAAGGUUCGAAAA”: the “apparent Kd” value is 32 nM under setting [3] and 99.5 nM under setting [4].

In the case of “UAUAUGUCAGGAUAUCGAUUGGAAUGGAAUUCAGUUCUGGUUGAGAAGGGACAUGAGGAUCACCCAUGUUUUUC”, the “apparent Kd” value is, setting by setting: under setting [3], 37.3 nM; under setting [4], 171 nM.

On to “UUGCCACAUGAGGAUCACCCAUGUGAGGAUAUGGCCCGUUUGGCGUGUGCUGGUUCUGUCAGAAGGCGCGUGGG”, for which the “apparent Kd” value reads like this: under setting [3], 24.5 nM; under setting [4], 21.7 nM.

For the sequence “CUUUUGUGAGGAUAUCAGUAGUAAAUAAAUAAAUUUACUACUGAGAAGGCACAUGAGGAUCACCCAUGUUCCUC”, the “apparent Kd” value runs as follows: under setting [3], 39.1 nM; under setting [4], 292 nM.

As to “GGUUAUGAAGGAUAUACAUGAGGAUCACCCAUGUUACGUACUUCGGGAUUCUGCCAGUGUAGAAGGUCAUGUCU”, the “apparent Kd” value stood at 24.3 nM under setting [3] and 49.2 nM under setting [4].

Regarding “AUGCUUUAUGUAGGAUAUUCAAACGGUAAGAAUGGAGAAGGACAUGAGGAUCACCCAUGUAAAAUAUUAUUAGAUAUCAUACAU”, the “apparent Kd” value under setting [3] amounted to 22.1 nM and the “apparent Kd” value under setting [4] came to 19.4 nM.

As for “AUUCAGCGAGGAUAUACAGGUUCUGGGUGAGGCUCGGCGAGACAUGAGGAUCACCCAUGUAGAAGGUGCUAGCC”, the “apparent Kd” value worked out at 341 nM under setting [3] and 284 nM under setting [4].

“GACAGACAUGAGGAUCACCCAUGUACAAACGUACAAGGAUAUGUGUGGAAACCGUACUAUACAGAAGGUGUCUGUC”: the “apparent Kd” value is 121 nM under setting [1] and 151 nM under setting [2].

On to “AAAAGCAACACAGGAUAUAUCACGGGUGAUUUGAUAGAAGGGUGAGCGAAAGAGAGCAACAUGAGGAUCACCCAUGUAUGUUUG”, for which the “apparent Kd” value was found to be 304 nM under setting [1] and 184 nM under setting [2].

With “GGAGCCCAGUCAGGAUAUGUAACGCUUAGGCUGUUACAUGAGGAUCACCCAUGUUUCACCGUGAAACAGAAGGGACAUUUGGCU”, the “apparent Kd” value by setting is: under setting [1], 382 nM; under setting [2], 122 nM.

As usually defined, the apparent Kd is a dissociation constant that holds for the conditions of the assay.
